Measured values reported in ChEMBL document CHEMBL3393023, “Benzimidazole-containing HCV NS5A inhibitors: effect of 4-substituted pyrrolidines in balancing genotype 1a and 1b potency” (Bioorg Med Chem Lett, 2015).

Assays:
[1] = tested on: Hepatitis C virus; test: Antiviral activity against Hepatitis C virus genotype 1a infected in W11.8 cells assessed as decrease in NS5A expression in replicon cell after 4 days by luminescence based ELISA; assay type: functional, Hepacivirus hominis; settings: subtype 1a, W11.8, 96 h
[2] = tested on: Hepatitis C virus; test: Antiviral activity against Hepatitis C virus genotype 1b infected in human Huh-5.2 cells assessed as decrease in HCV replicon RNA replication after 4 days by luciferase assay; assay type: functional, cell-based, Hepacivirus hominis; settings: Huh-5-2, 96 h
[3] = tested on: Hepatitis C virus; test: Selectivity index, ratio of EC50 for HCV genotype 1a expressing NS5A Y93H mutant to EC50 for HCV genotype 1a expressing wild type NS5A; assay type: functional, Hepacivirus hominis, subtype 1a
Summary of the method: (§1)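 Recombinant HCV replicon cell lines carrying the single NS5A substitution were tested, with the matching wild-type replicon as reference. The value is the fold shift of activity against the mutant relative to wild-type activity.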

[4] = tested on: Hepatitis C virus; test: Selectivity index, ratio of EC50 for HCV genotype 1a expressing NS5A Q30R mutant to EC50 for HCV genotype 1a expressing wild type NS5A; assay type: functional, Hepacivirus hominis, subtype 1a; summary of the method: as §1
[5] = tested on: Hepatitis C virus; test: Selectivity index, ratio of EC50 for HCV genotype 1a expressing NS5A M28T mutant to EC50 for HCV genotype 1a expressing wild type NS5A; assay type: functional, Hepacivirus hominis, subtype 1a; summary of the method: as §1
[6] = tested on: Hepatitis C virus; test: Selectivity index, ratio of EC50 for HCV genotype 1b expressing NS5A Y93H mutant to EC50 for HCV genotype 1b expressing wild type NS5A; assay type: functional, Hepacivirus hominis; summary of the method: as §1
[7] = Cytotoxicity against human Huh7ET cells by [3H]-thymidine incorporation assay; assay type: cell-based; settings: Huh7ET cells (Huh-7)
Summary of the method: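 Huh-7 ET cells were exposed to 12 test-compound concentrations, each in duplicate. Viability was read by [3H]-thymidine incorporation and CC50 was derived from the curve. A run was accepted only when the positive-control CC50 fell within 40% of its mean value.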

[8] = Metabolic stability in human hepatocytes assessed as compound remaining at 5 uM after 60 mins; assay type: ADME, cell-based, Hepatocyte; settings: read-out: Stability
[9] = Metabolic stability in rat hepatocytes assessed as compound remaining at 5 uM after 60 mins; assay type: ADME, cell-based, Hepatocyte; settings: read-out: Stability
[10] = target: Cytochrome P450 3A4 (Homo sapiens, UniProt P08684); test: Inhibition of CYP3A4 (unknown origin); assay type: ADME
Sequence of Cytochrome P450 3A4 (P08684 whole entry): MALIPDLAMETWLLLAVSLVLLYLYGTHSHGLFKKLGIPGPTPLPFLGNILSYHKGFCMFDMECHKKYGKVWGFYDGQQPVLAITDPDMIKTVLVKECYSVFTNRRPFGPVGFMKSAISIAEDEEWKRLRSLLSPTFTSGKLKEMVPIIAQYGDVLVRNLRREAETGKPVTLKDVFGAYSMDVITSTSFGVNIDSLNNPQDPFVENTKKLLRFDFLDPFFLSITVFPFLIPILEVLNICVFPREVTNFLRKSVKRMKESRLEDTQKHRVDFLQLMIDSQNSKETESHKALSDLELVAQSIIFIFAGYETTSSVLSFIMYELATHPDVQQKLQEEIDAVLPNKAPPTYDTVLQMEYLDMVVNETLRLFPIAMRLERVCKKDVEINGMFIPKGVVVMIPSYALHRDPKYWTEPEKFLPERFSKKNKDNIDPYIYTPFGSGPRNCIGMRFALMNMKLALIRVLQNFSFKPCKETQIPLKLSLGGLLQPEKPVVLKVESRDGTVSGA

[11] = target: Cytochrome P450 2C9 (Homo sapiens, UniProt P11712); test: Inhibition of CYP2C9 (unknown origin); assay type: ADME
Sequence of Cytochrome P450 2C9 (P11712 whole entry): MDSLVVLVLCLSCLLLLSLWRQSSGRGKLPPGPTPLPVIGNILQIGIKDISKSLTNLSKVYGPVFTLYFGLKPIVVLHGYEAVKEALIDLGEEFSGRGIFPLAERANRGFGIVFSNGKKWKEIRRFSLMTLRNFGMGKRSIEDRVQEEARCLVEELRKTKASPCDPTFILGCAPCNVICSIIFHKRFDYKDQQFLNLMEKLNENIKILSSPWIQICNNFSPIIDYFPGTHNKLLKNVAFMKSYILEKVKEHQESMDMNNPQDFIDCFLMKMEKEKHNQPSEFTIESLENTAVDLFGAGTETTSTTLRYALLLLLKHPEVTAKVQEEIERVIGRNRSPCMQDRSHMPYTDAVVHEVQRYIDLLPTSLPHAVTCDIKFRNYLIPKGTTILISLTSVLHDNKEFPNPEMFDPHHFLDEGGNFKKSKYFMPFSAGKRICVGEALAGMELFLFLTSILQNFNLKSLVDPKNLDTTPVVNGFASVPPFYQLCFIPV

[12] = target: Cytochrome P450 2D6 (Homo sapiens, UniProt P10635); test: Inhibition of CYP2D6 (unknown origin); assay type: ADME
Sequence of Cytochrome P450 2D6 (P10635 whole entry): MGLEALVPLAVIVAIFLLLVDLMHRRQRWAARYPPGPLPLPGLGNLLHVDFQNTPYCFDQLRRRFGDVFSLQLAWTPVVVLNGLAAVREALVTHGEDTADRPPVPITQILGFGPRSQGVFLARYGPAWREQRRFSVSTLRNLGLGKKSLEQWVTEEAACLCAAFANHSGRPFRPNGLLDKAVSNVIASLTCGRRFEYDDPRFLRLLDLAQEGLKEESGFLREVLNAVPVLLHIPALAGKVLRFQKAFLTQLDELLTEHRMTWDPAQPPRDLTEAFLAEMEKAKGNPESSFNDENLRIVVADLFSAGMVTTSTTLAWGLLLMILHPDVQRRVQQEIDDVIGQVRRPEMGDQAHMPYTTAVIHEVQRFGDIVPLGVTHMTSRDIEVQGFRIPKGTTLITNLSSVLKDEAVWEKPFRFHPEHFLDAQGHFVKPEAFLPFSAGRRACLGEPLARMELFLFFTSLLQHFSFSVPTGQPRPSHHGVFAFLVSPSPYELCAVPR

[13] = target: Cytochrome P450 2C19 (Homo sapiens, UniProt P33261); test: Inhibition of CYP2C19 (unknown origin); assay type: ADME
Sequence of Cytochrome P450 2C19 (P33261 whole entry): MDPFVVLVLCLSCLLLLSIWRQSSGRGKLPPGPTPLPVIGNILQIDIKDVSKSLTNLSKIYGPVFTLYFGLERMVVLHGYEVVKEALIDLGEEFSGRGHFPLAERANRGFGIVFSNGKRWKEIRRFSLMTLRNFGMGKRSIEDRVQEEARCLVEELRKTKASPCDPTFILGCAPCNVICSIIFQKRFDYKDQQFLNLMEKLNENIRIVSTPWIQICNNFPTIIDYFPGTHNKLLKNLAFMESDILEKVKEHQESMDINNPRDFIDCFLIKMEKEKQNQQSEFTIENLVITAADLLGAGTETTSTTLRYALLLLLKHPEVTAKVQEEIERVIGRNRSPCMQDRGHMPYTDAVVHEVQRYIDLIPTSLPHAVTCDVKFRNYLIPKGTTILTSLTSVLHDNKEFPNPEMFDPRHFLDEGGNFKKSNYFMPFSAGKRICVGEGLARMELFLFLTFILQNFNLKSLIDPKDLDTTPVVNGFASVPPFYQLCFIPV

[14] = target: T1, Cytochrome P450 1A2 (Homo sapiens, UniProt P05177); test: Inhibition of CYP1A2 (unknown origin); assay type: ADME
T1 sequence (P05177 whole entry): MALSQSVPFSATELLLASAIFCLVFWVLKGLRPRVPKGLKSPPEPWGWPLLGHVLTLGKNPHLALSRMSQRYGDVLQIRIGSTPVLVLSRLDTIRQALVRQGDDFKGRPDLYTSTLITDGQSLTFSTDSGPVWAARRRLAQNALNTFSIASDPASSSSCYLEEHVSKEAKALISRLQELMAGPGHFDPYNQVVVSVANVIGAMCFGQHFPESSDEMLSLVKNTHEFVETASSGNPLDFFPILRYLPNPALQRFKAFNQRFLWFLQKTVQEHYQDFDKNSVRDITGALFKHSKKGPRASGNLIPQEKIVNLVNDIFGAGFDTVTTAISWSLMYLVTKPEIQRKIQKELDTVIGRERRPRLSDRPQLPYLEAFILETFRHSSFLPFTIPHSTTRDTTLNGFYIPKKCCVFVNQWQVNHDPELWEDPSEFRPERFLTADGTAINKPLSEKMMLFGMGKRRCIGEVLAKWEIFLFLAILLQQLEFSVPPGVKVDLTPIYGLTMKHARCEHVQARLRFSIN

[15] = target: T2, Voltage-gated inwardly rectifying potassium channel KCNH2 (Homo sapiens, UniProt Q12809); test: Inhibition of human ERG channel by planar technique
T2 sequence (Q12809 whole entry): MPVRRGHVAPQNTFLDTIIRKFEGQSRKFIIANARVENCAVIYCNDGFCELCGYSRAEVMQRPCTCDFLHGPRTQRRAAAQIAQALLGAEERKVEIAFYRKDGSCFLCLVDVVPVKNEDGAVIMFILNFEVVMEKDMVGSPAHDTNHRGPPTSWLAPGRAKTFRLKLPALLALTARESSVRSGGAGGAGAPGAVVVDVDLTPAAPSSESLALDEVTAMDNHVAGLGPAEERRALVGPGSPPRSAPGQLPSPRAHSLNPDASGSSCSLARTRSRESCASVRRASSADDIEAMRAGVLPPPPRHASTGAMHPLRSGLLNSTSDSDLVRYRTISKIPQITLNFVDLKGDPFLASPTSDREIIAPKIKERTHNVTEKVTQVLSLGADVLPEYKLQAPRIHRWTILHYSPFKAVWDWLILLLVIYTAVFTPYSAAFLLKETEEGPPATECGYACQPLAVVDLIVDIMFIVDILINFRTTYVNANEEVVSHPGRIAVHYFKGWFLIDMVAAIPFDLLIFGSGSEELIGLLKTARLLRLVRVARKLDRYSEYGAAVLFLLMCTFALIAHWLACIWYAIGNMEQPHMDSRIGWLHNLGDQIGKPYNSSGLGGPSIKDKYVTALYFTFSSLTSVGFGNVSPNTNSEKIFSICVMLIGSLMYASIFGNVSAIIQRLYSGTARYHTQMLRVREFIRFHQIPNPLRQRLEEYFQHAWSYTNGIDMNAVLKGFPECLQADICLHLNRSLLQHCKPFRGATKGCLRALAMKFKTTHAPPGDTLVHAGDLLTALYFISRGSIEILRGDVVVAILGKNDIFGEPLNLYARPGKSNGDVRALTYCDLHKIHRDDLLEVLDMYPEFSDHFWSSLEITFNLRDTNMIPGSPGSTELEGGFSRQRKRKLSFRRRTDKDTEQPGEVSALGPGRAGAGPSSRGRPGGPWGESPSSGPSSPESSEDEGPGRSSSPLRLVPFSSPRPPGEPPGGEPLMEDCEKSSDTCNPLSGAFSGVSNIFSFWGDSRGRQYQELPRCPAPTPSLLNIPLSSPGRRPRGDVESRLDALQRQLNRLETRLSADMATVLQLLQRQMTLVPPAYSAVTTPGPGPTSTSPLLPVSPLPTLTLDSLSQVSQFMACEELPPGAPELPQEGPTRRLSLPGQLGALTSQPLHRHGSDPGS

[16] = target: T2, Voltage-gated inwardly rectifying potassium channel KCNH2; test: Inhibition of human ERG channel by QPatch technique
[17] = Protein binding in human plasma; assay type: ADME, cell-free; settings: read-out: PPB (converted)
[18] = Protein binding in rat plasma; assay type: ADME, cell-free; settings: read-out: PPB (converted)
[19] = Permeability from apical to basolateral layer in human Caco2 cells; assay type: ADME, cell-based; settings: Caco-2, read-out: permeability
[20] = tested on: MDR1 (human); test: Efflux ratio of permeability in MDCK cells over-expressing human Mdr1; assay type: ADME, cell-based, Canis lupus familiaris; settings: dog
[21] = Clearance in iv dosed rat; assay type: ADME, organism-based; settings: in vivo
[22] = Half life in iv dosed rat; assay type: ADME, organism-based; settings: in vivo
[23] = Volume of distribution at steady state in iv dosed rat; assay type: ADME, organism-based; settings: in vivo, read-out: Vdss
[24] = AUC (0 to 8 hrs) in rat at 3 mg/kg, po; assay type: ADME, organism-based; set-up: time < 8 hr, dose 3 mg/kg, route oral; settings: plasma
Summary of the method: (§2)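 Rats were dosed orally at 3 mg/kg as a solution in 30% aqueous PEG-400.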

[25] = Half life in rat at 3 mg/kg, po; assay type: ADME, organism-based; set-up: dose 3 mg/kg, route oral; settings: in vivo; summary of the method: as §2
[26] = Cmax in rat at 3 mg/kg, po; assay type: ADME, organism-based; set-up: dose 3 mg/kg, route oral; settings: in vivo; summary of the method: as §2
[27] = Oral bioavailability in rat at 3 mg/kg; assay type: ADME, organism-based; settings: in vivo; summary of the method: as §2

`COC(=O)N[C@H](C(=O)N1C[C@@H](C)C[C@H]1c1nc(-c2ccc(-c3ccc(-c4ccc5[nH]c([C@@H]6C[C@H](C)CN6C(=O)[C@@H](NC(=O)OC)C(C)C)nc5c4)cc3)cc2)c[nH]1)C(C)C` showed an EC50 [1] of 4 pM, an EC50 [2] of 5 pM and a Selectivity ratio [3] of 8000. For the same compound, the Selectivity ratio [4] was 42, the Selectivity ratio [5] was 55 and the Selectivity ratio [6] was 100. For the same compound, the CC50 [7] was > 20 µM, the remaining at 1 h, 5 µM [8] was > 90% and the remaining at 1 h, 5 µM [9] was > 90%. For the same compound, the IC50 [10] was > 30 µM, the IC50 [11] was > 30 µM and the IC50 [12] was > 30 µM. For the same compound, the IC50 [13] was > 30 µM, the IC50 [14] was > 30 µM and the IC50 [15] was > 30 µM. For the same compound, the IC50 [16] was > 30 µM, the fraction unbound [17] was 0.014 and the fraction unbound [18] was 0.083. For the same compound, the Papp A→B [19] was 4.1 ×10⁻⁶ cm/s, the efflux ratio [20] was 1.8 and the clearance [21] was 9 mL/min/kg. It also gave a half-life [22] of 120 min, a Vd [23] of 1.4 L/kg and an AUC(0-t) at 8 h [24] of 2080 ng·h/mL. It also gave a half-life [25] of 210 min, a Cmax [26] of 0.03 ng/mL and a bioavailability [27] of 26%.
